The full list was thinned out, with hits kept by preference.
HCT116 bCat-KO: primary screen for growth suppressors in beta-catenin knockout HCT116 cells (colon tumor, human). HCT116 beta-catenin knockout viability, CellTiter-Glo, 60 h; hits give low values. viability, % at 10 µM. 140,000 compounds, 1.5% hits. AID 818, 2007;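 active means viability at or under a set limit, the compound median less 4 SD, cut at about 6% in these data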;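 further: 0% = Hyamine 1622 control at 20 µM and 100% = untreated cell control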
HUVEC prolif 384: inhibitors of HUVEC proliferation, primary screen, cell-based, 384-well; CellTiter-Glo luminescence, 72 h; hits give low values; 86,000 compounds, 1.1% hits; viability, % at 10 µM (by protocol);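 active means viability at or below 30%; inactive means viability above 30%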;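 further: 100% = median luminescence of DMSO-only cell control wells on each plate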
HCT116 PTEN-null: growth suppression of PTEN-null HCT116, primary screen, cell-based, CellTiter-Glo; viability, % at 10 µM; 140,000 compounds, 1.2% hits; HCT116 PTEN-null viability, 60 h; hits give low values; AID 827, 2007;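 active means viability at or below a set limit, 4 SD under the median of all tested compounds, cut at about 3.7% in these data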;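 further: PTEN knockout HCT116 line with beta catenin targeted HCT116 as companion control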
Fibroblast inh: antiproliferative effect on LL 47 fibroblasts – human, LL 47 cells, CellTiter-Glo luminescence, primary screen. AID 719, 2007. viability, % at 10 µM. 85,000 compounds, 1.1% hits. LL 47 human lung fibroblast viability, ATP luminescence; hits give low values;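 active means viability at or below 50% in the single dose screen; inactive means viability above 50%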;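 further: compound exposure lasted 72 h before the ATP readout; 100% = median luminescence of untreated cell-only wells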
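Signal: luminescent ATP detection, CellTiter-Glo; assay system: LL 47 human lung fibroblasts; input: 1,150 cells/well; incubation: overnight cell rest, 72 h compound treatment at 37 °C; measure: % viability versus median cells-only luminescence; medium: IMEM growth medium with 15% fetal bovine serum; dosing: compound addition at 0.1% DMSO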
H69AR growth 86K: proliferation blockers of H69AR lung cancer cells, primary screen, cell-based, human, 86K library; H69AR lung tumor viability, ATP luminescence, 72 h; hits give low values; viability, % at 10 µM; 85,000 compounds, 6% hits;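 active means viability at or below 40%; inactive means viability above 40%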;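 further: multidrug resistant small cell line overexpressing MRP-1 efflux transporter; 100% = mean luminescence of untreated control wells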
Starred values were filed as active, the others as inactive; . = no result given.

SMILES	HCT116 bCat-KO	HUVEC prolif 384	HCT116 PTEN-null	Fibroblast inh	H69AR growth 86K
CS(=O)(=O)c1nc(-c2ccc(Br)cc2)cc(-c2ccccc2)c1C#N	1.6*	20*	2.1*	1.9*	1.2*
CCOc1ccccc1C(=O)N(Cc1ccccc1)Cc1cc2cc3c(cc2[nH]c1=O)OCCO3	.	19*	.	26*	9.0*
O=C/C(=C\Nc1ccc(Cl)cn1)c1nc2cc(Cl)ccc2o1	68	35	56	89	38*
C/C(O)=C(\C#N)c1nc2ccccc2[nH]1	73	.	69	.	.
O=S(=O)(Nc1nc2ccccc2nc1Nc1ccc(N2CCOCC2)cc1)c1cc(Cl)ccc1Cl	55	.	45	.	.
CCOC(=O)C1=C(c2ccccc2)O/C(=C(/C#N)C(F)(F)F)S1	8	10*	7	2.5*	1.7*
CCOC(=O)c1sc(Nc2cccc(C)c2C)nc1C	88	71	87	87	83
Cn1nc(-c2ccc(Cl)cc2)c2cc(C(=O)NCCCN3CCOCC3)sc21	15	2.9*	27	39*	43
O=C(Cc1ccccc1)Nc1ccc(SC(F)F)cc1	50	.	64	.	.
Nc1cc(=O)[nH]c(SCc2nnnn2-c2ccc(Cl)cc2)n1	95	.	103	.	.
C=CCSC1=N/C(=C/c2ccsc2)C(=O)N1c1ccccc1	84	.	85	.	.
COc1cc2c(cc1OC)CN(C(=O)c1ccc(OC)c(S(=O)(=O)N3CCOCC3)c1)CC2	102	99	111	106	95
CNc1sc(C(=O)c2cccs2)c(N)c1-c1nc2ccccc2s1	80	60	81	83	63
Cc1sc2nc(C3CC3)nc(NCCNS(=O)(=O)c3ccccc3)c2c1C	87	79	83	91	22*
CC(C)(C)c1cc(C(c2cccnc2)N2CCN(CCO)CC2)cc(C(C)(C)C)c1O (stereo not drawn)	1.7*	2.2*	1.7*	2.8*	2.2*
COc1cc(CNCCc2ccc(S(N)(=O)=O)cc2)ccc1OCC(=O)NC1CCCCC1	81	.	85	.	.
Cc1ccccc1-n1ncc2c(SCC(=O)NCc3cccs3)ncnc21	25	66	22	79	28*
CC(=O)Oc1c(C)cc(Cl)cc1C(=O)Nc1ccc([N+](=O)[O-])cc1Cl	1.1*	.	1.8*	.	.
Cc1cc(C)nc(SCC(=O)NC2=NN=C(c3ccc(Br)cc3)CS2)n1	1.5*	.	2.8*	.	.
Cc1nn(-c2ccccc2)c(Cl)c1C1C(C#N)=C(N)OC2=C1C(=O)CC(C)(C)C2 (stereo not drawn)	74	55	74	71	8.8*
Cc1ccc(S(=O)(=O)/N=C2/C=C(Sc3ncn[nH]3)C(=O)c3ccccc32)c(C)c1	1.9*	.	2.8*	.	.
CCOC(=O)c1c(C)[nH]c(C=O)c1Cc1cccc(Cl)c1	65	.	60	.	.
Cc1cccc(NC(=S)NNC(=O)c2ccco2)c1	98	.	96	.	.
O=c1ccn(-c2cccc(C(F)(F)F)c2)nc1-c1ccn(-c2cccc(Cl)c2)n1	80	.	71	.	.
O=C(NNC(=O)C1[C@H]2CCCC[C@@H]12)NC1CCCCC1 (stereo partly drawn)	92	.	97	.	.
SMILES	HCT116 bCat-KO	HUVEC prolif 384	HCT116 PTEN-null	Fibroblast inh	H69AR growth 86K
C=CCn1c(SCc2nc3sc4c(c3c(=O)[nH]2)CCCC4)nc2ccccc2c1=O	54	.	40	.	.
Cc1ccc(C(=O)N/N=C/c2ccc([N+](=O)[O-])s2)cc1	1.9*	36	1.3*	49*	20*
O=C(Nc1nc(-c2ccccc2)cs1)c1ccc2c(c1)S(=O)(=O)c1ccccc1C2=O	4.0*	.	2.5*	.	.
O=C(Nc1ccccc1)c1ccc(NCc2ccco2)c(S(=O)(=O)N2CCOCC2)c1	74	86	89	94	39*
CCCCNc1c2c3c(cccc3n(C)c1=O)C(=O)c1ccccc1-2	39	52	40	83	16*
COC(=O)c1c(NC(=O)Cn2cnc([N+](=O)[O-])n2)sc2c1CCC(C)C2 (stereo not drawn)	58	.	52	.	.
CSc1cnn(Cc2ccccc2)c(=O)c1SCc1ccccc1	83	.	76	.	.
O=C(CCN1CCOCC1)c1ccc2c(c1)OCCO2	14	95	34	95	3.3*
COc1cccc(NC(=O)CSC(N)=O)c1	89	.	95	.	.
CCOC(=O)N1CCC(N2C(=O)c3ccc(C(=O)NC4CCCCCC4)cc3C2=O)CC1	.	110	.	103	51
Cc1ccc(-c2nnc(SCC(=O)Nc3ccccc3F)o2)cc1	38	70	42	49*	64
CN(C(=O)COC(=O)c1ccccc1SCC(=O)NC1CCCCCCC1)C1CCS(=O)(=O)C1 (stereo not drawn)	80	.	88	.	.
COC(=O)NC(=C(Cl)Cl)S(=O)(=O)c1ccccc1	2.6*	55	1.9*	34*	1.1*
Cc1nn(Cc2cccc(C(=O)NC34CC5CC(CC(C5)C3)C4)c2)c(C)c1Br	77	29*	79	91	98
COc1ccc(CN2C(=O)C(O)(CC(=O)c3ccc4c(c3)OCO4)c3ccccc32)cc1OC (stereo not drawn)	49	105	28	105	28*
COc1ccc(S(=O)(=O)Nc2cc(Cl)ccc2OC)cc1	19	39	18	52	19*
CC1=C(CC(=O)c2ccccc2)C(=O)c2ccccc2C1=O	2.2*	.	2.0*	.	.
Cn1c(=O)[nH]c(=O)c2c1nc(N1CCOCC1)n2CCN1CCOCC1	88	103	88	107	90
CCCOc1c(OC)cccc1C1CC(=O)Nc2cc3c(cc21)OCO3 (stereo not drawn)	31	67	24	82	17*
Cc1cccc(OCC2=NS(=O)(=O)c3ccccc3N2)c1	110	100	93	102	.
N#CC1=C(SCC(=O)c2ccccc2)NC2=C(C(=O)CCC2)C1c1ccco1 (stereo not drawn)	12	44	9	64	16*
c1ccc(CNc2ncnc3c2cnn3Cc2ccccc2)cc1	42	56	37	54	26*
CN1C(=O)C(Cl)(Cl)C(=O)c2ccccc21	78	.	82	.	.

Bioassay records as filed in PubChem.
